Compound activity: PubChem, several laboratories
NALP3 yeast inh – NALP3 inflammasome inhibitors in reconstituted yeast, primary screen, luminescence, uHTS | Yeast reconstituted NLRP3/ASC/caspase-1, beta-gal luminescence, 24 h | inhibition, % at 10 µM | 0.39% of 330,000 active | AID 2825, 2010;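 active means inhibition of 50% or more; inactive means inhibition below 50%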;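 further: plate controls were induced DMSO wells for no effect and uninduced yeast grown without galactose for full effect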
ATG4B inhibitor – ATG4B protease inhibitors, primary screen, biochemical, fluorescence, uHTS. 0.51% of 340,000 active. inhibition, % at 8.33 µM. Cysteine protease ATG4B (Homo sapiens), Q9Y4P1. ATG4B cleavage of LC3-PLA2, NBD-HPC fluorescence, 1 h; in the data active means inhibition above about 40%
UCH37 inh – inhibitors of human UCH37 deubiquitinase, primary screen, biochemical, Ub-AMC cleavage, fluorescence | 0.33% of 330,000 active | inhibition, % (no concentration beside the values) | purified proteasome/UCH37 | Ubiquitin carboxyl-terminal hydrolase isozyme L5 (Homo sapiens), Q9Y5K5 | AID 588478, 2011;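 active means mean inhibition over replicate wells above about 20%, limit read from the data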;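 further: 0% = compound-free wells with enzyme and 100% = wells lacking proteasome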
Target sequence (Q9Y5K5 whole entry, looked up): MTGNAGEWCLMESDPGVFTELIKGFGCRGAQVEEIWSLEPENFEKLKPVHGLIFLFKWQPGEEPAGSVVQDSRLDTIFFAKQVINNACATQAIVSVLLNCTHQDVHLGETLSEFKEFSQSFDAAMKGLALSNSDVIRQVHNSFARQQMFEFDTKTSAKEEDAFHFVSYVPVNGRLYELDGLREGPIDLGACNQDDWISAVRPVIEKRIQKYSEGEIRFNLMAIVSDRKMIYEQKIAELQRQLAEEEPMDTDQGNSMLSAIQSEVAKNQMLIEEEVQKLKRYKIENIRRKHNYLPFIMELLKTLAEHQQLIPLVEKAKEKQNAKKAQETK
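Material: Human UCH37 enzyme supplied as purified proteasome complex | Schedule: 30 min preincubation with enzyme, 25 min cleavage at room temperature | Detection: AMC fluorescence 355/460 nm | Measure: % inhibition of Ub-AMC cleavage fluorescence | Controls: Wells without proteasome as full block, compound-free enzyme plus substrate as uninhibited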
Calb FLC – C. albicans growth inhibition with fluconazole, primary screen, CaCi-2 strain, Alamar Blue fluorescence | C. albicans CaCi-2 + fluconazole, 48 h | 0.57% of 300,000 active | growth inhibition, % (test concentration not listed);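 active means growth inhibition above about 58% in most replicates, limit read from the data, passing the limit was not always enough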;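 further: all wells also contain fluconazole at 8 µg/ml as a sub-toxic cotreatment; 0% = median of DMSO wells and 100% = median of geldanamycin control wells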
ALR inh – inhibitors of human ALR sulfhydryl oxidase, primary screen, biochemical, H2O2 detection, HRP-luminol luminescence, single point; FAD-linked sulfhydryl oxidase ALR (Homo sapiens), P55789; purified ALR, DTT oxidation; inhibition, % (no concentration beside the values); 3.8% of 290,000 active;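 active means mean replicate inhibition above about 79%, with every replicate also reaching it, limit read from the data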
Target sequence (P55789 whole entry, looked up): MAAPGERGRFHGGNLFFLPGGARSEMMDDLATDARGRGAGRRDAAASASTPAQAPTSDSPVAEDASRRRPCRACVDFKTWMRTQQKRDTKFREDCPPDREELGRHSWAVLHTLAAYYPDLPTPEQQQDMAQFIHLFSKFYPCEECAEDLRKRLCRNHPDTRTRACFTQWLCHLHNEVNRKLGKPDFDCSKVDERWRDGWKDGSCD
NALP1 yeast inh – NALP1 inflammasome inhibitors in reconstituted yeast, colorimetric, S. cerevisiae, triplicate retest; inhibition, % at 10 µM; S. cerevisiae NALP1/ASC/caspase-1 growth, X-gal OD620, 72 h; 0.61% of 280,000 active; AID 2071, 2009; in the data active means inhibition mostly above about 24%, no sharp cut-off; inactive means mostly below about 32%
An asterisk follows results filed as active; / = no result given. Most compounds without a hit are left out; they make up all but 4.8% or so of the library.

SMILES	NALP3 yeast inh	ATG4B inhibitor	UCH37 inh	Calb FLC	ALR inh	NALP1 yeast inh
CN1/C(=C/C2CC(=O)NC2=O)C(C)(C)c2ccccc21 (stereo not given)	14	4	5	/	98*	-10
Cc1oc(C(=O)O)cc1CSCc1cc(C(=O)O)c(C)o1	13	-12	-1	1	99*	20
CCOC(=O)N1CCN(c2c(NCCCN(CC)CC)c(=O)c2=O)CC1	12	-7	0	-3	-20	45*
CCN1CCCC1CNC(=O)CSCc1nc(-c2ccccc2C)oc1C (stereo not given)	10	-9	1	-6	100*	-2
[O-][N+]1=c2ccc(Nc3ccccc3)cc2=NC12CCCCC2	/	-7	13	108*	-33	28
O=C(/C=C/Nc1cccc(F)c1)c1ccco1	19	-3	2	-9	/	15
Cc1ccccc1NCCNc1ccccc1C	22	0	1	-12	99*	3
COC(=O)c1ccccc1C(=O)N1CCCC(C(=O)c2ccc(OC)c(OC)c2)C1 (stereo not given)	4	4	1	0	-21	26
Cc1ccn2c(NC3CCCC3)c(-c3ccsc3)nc2c1	-7	0	-31	-11	89*	10
O=C(NN=Cc1cccc(F)c1)NC1CCCCC1	/	/	2	/	/	/
CCOC(=O)c1[nH]c2ccc(F)cc2c1NC(=O)CCN1CCOCC1	-12	-6	-25	5	-2	33
COc1ccc(C)cc1NC(=O)C1CCCN(S(=O)(=O)c2cnc[nH]2)C1 (stereo not given)	2	-9	5	-1	46	29
N#Cc1cc(C(=O)c2cc(F)ccc2O)cn(-c2nccs2)c1=O	3	10	5	-3	33	36
COc1cc(/C=N/NC(=O)c2cc(-c3ccc4c(c3)OCO4)n[nH]2)ccc1O	-4	-29	/	-7	91*	-5
CN(N=Cc1ccc(Br)o1)C1=NS(=O)(=O)c2ccccc21	/	/	-70	/	/	/
O=C(CSc1nc(O)c(C2CCCCC2)c(=O)[nH]1)Nc1ccc(F)cc1	13	-1	/	-3	99*	21
CCc1ccc(/C=C2\SC(=S)N(CCCC(=O)Nc3ccccc3C(=O)O)C2=O)cc1	20	21	/	70	97*	-6
CC(=NNC(=O)c1ccc2c(c1)OCO2)c1ccc(NC(=O)CCCC(=O)O)cc1	/	/	4	/	/	/
CCCCCCCCCCn1c2c(c(=N)c3c1CCC3)CCC2	43	19	11	107*	-1	34*
CC(C)c1ccc(/C=C2\C(=N)N3N=C(CC(=O)N4CCCCC4)SC3=NC2=O)cc1	16	21	5	-7	96*	2
C/C=C/C=NNc1nc(C)cc(=O)[nH]1	/	/	1	/	/	/
N#C/C(=C\c1coc2ccccc2c1=O)C(N)=S	0	6	12	24	43	15
CCCc1nn(C)c2c(=O)[nH]c(-c3cc(S(=O)(=O)N(CCO)CCO)ccc3OCC)nc12	0	-3	-1	-6	-7	30*
O=C(O)c1ccc(C=NNc2nnnn2-c2ccccc2)cc1	/	/	0	/	/	/
Cc1ccccc1CSc1nnc(-c2ccccn2)n1C	40	-4	2	18	-2	-5
SMILES	NALP3 yeast inh	ATG4B inhibitor	UCH37 inh	Calb FLC	ALR inh	NALP1 yeast inh
CN(C)c1ccc(/C=N/Nc2ccc(-n3ccnc3)nn2)cc1	21	-10	/	-11	94*	8
CCCCCC(=O)N/N=C/c1ccc(N(C)C)cc1	15	5	/	-48	90*	37
Cc1sc(NC(=O)c2ccccc2F)c(CN2CCCCC2)c1C	18	29	-1	3	95*	29
Cc1cccc(C=NNC(=O)c2ccc(F)cc2)n1	/	/	1	/	/	/
Fc1ccc(-c2cc(C(F)(F)F)nc(NCc3cccs3)n2)cc1	-7	14	-26	8	-5	36
CC(CC(=O)N(C(C)C)C(C)C)=NNC(=O)COc1ccc(Cl)cc1Cl	/	/	5	/	/	/
Cc1ccc(C)c(NC2=C(Cl)C(=O)OC2OC(=O)c2ccco2)c1 (stereo not given)	1	3	5	-9	27	5
Cc1cc(-c2ccc(Cl)cc2)n2nc(N)nc2n1	11	-2	-118	0	0	10
Oc1ccc(-c2csc(-c3ccccc3)n2)cc1O	39	-11	1	-49	99*	-16
Cc1cc(O)c(-c2cc(C(=O)Nc3cccnc3)[nH]n2)cc1C	-2	-3	3	1	-1	37*
CC1(CCc2ccccc2)NC(=S)N(c2ccc(Cl)cc2)N1 (stereo not given)	15	1	5	1	94*	19
COc1ccc(-c2nnc(Nc3nc4c(OC)cccc4s3)o2)c(OC)c1	-5	25	-215	101*	5	0
Cc1ccc(NC(=O)NNC(=O)c2cc3ccccc3cc2O)cc1C	-6	-5	-17	81*	4	9
Cc1cc(C(=O)N2CCCC(N3CCN(c4ccc(F)cc4)CC3)C2)c(C)o1 (stereo not given)	18	-3	1	-6	51	22
Cc1cc(CSC(=N)N)c(CSC(=N)N)cc1C	26	2	10	-6	99*	-6
CC(CC(=O)Nc1ccc(OCc2ccccc2)cc1)=NNC(=O)C(=O)Nc1ccccc1C	/	/	1	/	/	/
CC(C)CCNC(=O)COC(=O)/C=C/c1ccc2ccccc2n1	9	0	-4	44	97*	-7
Cn1c(=O)c2c(ncn2CC(=O)NN=Cc2ccc(Br)s2)n(C)c1=O	/	/	4	/	/	/
CCC(=NNc1ccnc2cc(Cl)ccc12)c1ccc(O)cc1	/	/	2	/	/	/
Cc1cc(C)n2nc(SCC(=O)N3CCN(c4ccccc4)CC3)nc2n1	19	-4	2	/	98*	/
Cc1nc2ccccc2c(=O)n1N=Cc1ccc(F)cc1	/	/	1	/	/	/
COc1cc(C(=O)ON=C2C=C(C)C(=O)C(C)=C2)cc(OC)c1OC	3	-4	10	13	57	33
Cc1ccc(NCc2nnc(SCC(N)=O)o2)c(C)c1	4	-2	-1	-11	39	0
CCN(CCCNC(=O)C1CCN(S(=O)(=O)N2CCOCC2)CC1)c1cccc(C)c1	7	-13	4	4	99*	-8
COc1cc(-c2ccc(Nc3ccccc3C(=O)O)c(OC)c2)ccc1Nc1ccccc1C(=O)O	9	33	25*	/	/	/
COc1cccc(NC(=S)NN=C2CC(C)(C)Oc3ccc(O)cc32)c1	/	/	-14	/	/	/
CCCOC(=O)C1=C(C)NC2=C(C(=O)CCC2)C1c1ccc(N(C)C)cc1 (stereo not given)	13	-1	0	-3	91*	0
Cc1ccc(NC(=O)CSc2ncnc3ccccc23)cc1S(=O)(=O)N1CCOCC1	-13	-7	6	0	99*	-5
O=C(NN=Cc1ccccc1F)c1ccc(COc2ccccc2Cl)o1	/	/	1	/	/	/
